Results: publication PMC7415440 (Drug Design, Development and Therapy, 2020)

What was measured:
Multiple ascending dose = type: in vivo, human
Procedure, shortened: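 Seven 1 h iv saline infusions every 12 h. Plasma sampled to 12 h after the first dose, predose at 60 and 72 h, then to 96 h; urine collected in 4–12 h intervals after the first and last doses. HPLC-MS/MS with deuterated internal standard; plasma range 10–30,000 ng/mL, urine 50–150,000 ng/mL. Noncompartmental analysis on actual sampling times; AUCτ by trapezoidal rule; CLR as Ae/AUClast.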

[1] = MAD study safety and tolerability assessment; type: in vivo, human; conditions: for Number of Subjects with AEs (%) / Number of Subjects with Drug Related AEs (% total): 6 subjects
Procedure, shortened: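 Double-blind, placebo-controlled trial in healthy Korean males (active:placebo 6:2 per group), infused iv in normal saline over 1 h every 12 h, seven doses over 3.5 days, at 150, 300 or 450 mg. Subjects were in-house days 1–5, with follow-up 8 days after the last dose. Monitoring covered vital signs, 12-lead ECG, clinical labs, physical exams and AEs, with intensity and relationship to drug recorded.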

[2] = multiple iv 150 mg over 1 h every 12 h x7, n=6, mean (SD)
[3] = multiple iv 300 mg over 1 h every 12 h x7, n=6, mean (SD)
[4] = multiple iv 450 mg over 1 h every 12 h x7, n=6, mean (SD)
[5] = multiple iv, all doses 150-450 mg, Total n=18, mean (SD)
[6] = multiple iv doses, n=24, number of subjects [cases]

In the case of `CCOc1cc(CN2CCOCC2)cc2[nH]c(=O)c3c(c12)NCCC3.Cl.Cl.O.O` [JPI-289], the “AUCτ,1st dose” value (Multiple ascending dose; [2]) is reported as 4766.06 (878.28) ng·h/mL, the “AUCτ,ss” value (Multiple ascending dose; [2]) is reported as 7696.21 (1157.59) ng·h/mL and the “Ae,1st dose” value (Multiple ascending dose; [2]) is reported as 3.98 (1.21) mg. For the same molecule, the “Ae,last dose” value (Multiple ascending dose; [2]) was 5.48 (1.64) mg, the “CLR,1st dose” value (Multiple ascending dose; [2]) was 0.84 (0.21) L/h and the “CLR,last dose” value (Multiple ascending dose; [2]) was 0.73 (0.24) L/h. For the same molecule, the CLss (Multiple ascending dose; [2]) was 19.91 (3.37) L/h, the “Cav,ss” value (Multiple ascending dose; [2]) was 641.35 (96.47) ng/mL and the “Cmax,1st dose” value (Multiple ascending dose; [2]) was 1728.17 (353.61) ng/mL. The “Cmax,ss” value (Multiple ascending dose; [2]) was 2023.47 (460.41) ng/mL, the “Observed AI (accumulation index)” value (Multiple ascending dose; [2]) was 1.64 (0.21) and the “Vd,ss” value (Multiple ascending dose; [2]) was 112.20 (31.78) L. For the same molecule, the Vz (Multiple ascending dose; [2]) was 85.65 (17.01) L, the “t1/2,eff” value (Multiple ascending dose; [2]) was 1.88 (0.13) L and the t1/2z (Multiple ascending dose; [2]) was 2.44 h. The “AUCτ,1st dose” value (Multiple ascending dose; [3]) was 14,809.79 (2793.29) ng·h/mL, the “AUCτ,ss” value (Multiple ascending dose; [3]) was 22,608.80 (5198.68) ng·h/mL and the “Ae,1st dose” value (Multiple ascending dose; [3]) was 11.74 (3.77) mg. For the same molecule, the “Ae,last dose” value (Multiple ascending dose; [3]) was 13.87 (5.36) mg, the “CLR,1st dose” value (Multiple ascending dose; [3]) was 0.80 (0.25) L/h and the “CLR,last dose” value (Multiple ascending dose; [3]) was 0.61 (0.14) L/h. The CLss (Multiple ascending dose; [3]) was 13.95 (3.63) L/h, the “Cav,ss” value (Multiple ascending dose; [3]) was 1884.07 (433.23) ng/mL and the “Cmax,1st dose” value (Multiple ascending dose; [3]) was 4747.25 (798.21) ng/mL. For the same molecule, the “Cmax,ss” value (Multiple ascending dose; [3]) was 5658.20 (804.71) ng/mL, the “Observed AI (accumulation index)” value (Multiple ascending dose; [3]) was 1.52 (0.22) and the “Vd,ss” value (Multiple ascending dose; [3]) was 74.92 (11.18) L. For the same molecule, the Vz (Multiple ascending dose; [3]) was 67.95 (11.04) L, the “t1/2,eff” value (Multiple ascending dose; [3]) was 2.46 (0.67) L and the t1/2z (Multiple ascending dose; [3]) was 2.74 h. The “AUCτ,1st dose” value (Multiple ascending dose; [4]) was 28,278.07 (6412.76) ng·h/mL, the “AUCτ,ss” value (Multiple ascending dose; [4]) was 50,840.74 (19,417.91) ng·h/mL and the “Ae,1st dose” value (Multiple ascending dose; [4]) was 25.66 (5.03) mg. The “Ae,last dose” value (Multiple ascending dose; [4]) was 40.71 (20.87) mg, the “CLR,1st dose” value (Multiple ascending dose; [4]) was 0.92 (0.16) L/h and the “CLR,last dose” value (Multiple ascending dose; [4]) was 0.77 (0.22) L/h. For the same molecule, the CLss (Multiple ascending dose; [4]) was 9.78 (3.11) L/h, the “Cav,ss” value (Multiple ascending dose; [4]) was 4236.73 (1618.16) ng/mL and the “Cmax,1st dose” value (Multiple ascending dose; [4]) was 8070.98 (1320.10) ng/mL. The “Cmax,ss” value (Multiple ascending dose; [4]) was 11,921.28 (1655.56) ng/mL, the “Observed AI (accumulation index)” value (Multiple ascending dose; [4]) was 1.76 (0.28) and the “Vd,ss” value (Multiple ascending dose; [4]) was 72.06 (8.72) L. The Vz (Multiple ascending dose; [4]) was 63.02 (8.23) L, the “t1/2,eff” value (Multiple ascending dose; [4]) was 3.05 (0.97) L and the t1/2z (Multiple ascending dose; [4]) was 3.5 h. For the same molecule, the “AUCτ,1st dose” value (Multiple ascending dose; [5]) was 15,951.31 (10,623.66) ng·h/mL, the “AUCτ,ss” value (Multiple ascending dose; [5]) was 27,048.58 (21,404.87) ng·h/mL and the “Ae,1st dose” value (Multiple ascending dose; [5]) was 13.79 (9.86) mg. The “Ae,last dose” value (Multiple ascending dose; [5]) was 20.02 (19.40) mg, the “CLR,1st dose” value (Multiple ascending dose; [5]) was 0.85 (0.20) L/h and the “CLR,last dose” value (Multiple ascending dose; [5]) was 0.70 (0.21) L/h. The CLss (Multiple ascending dose; [5]) was 14.54 (5.33) L/h, the “Cav,ss” value (Multiple ascending dose; [5]) was 2254.05 (1783.74) ng/mL and the “Cmax,1st dose” value (Multiple ascending dose; [5]) was 4848.80 (2800.32) ng/mL. The “Cmax,ss” value (Multiple ascending dose; [5]) was 6534.32 (4330.54) ng/mL, the “Observed AI (accumulation index)” value (Multiple ascending dose; [5]) was 1.64 (0.24) and the “Vd,ss” value (Multiple ascending dose; [5]) was 86.39 (26.65) L. The Vz (Multiple ascending dose; [5]) was 72.21 (15.52) L, the “t1/2,eff” value (Multiple ascending dose; [5]) was 2.46 (0.81) L and the t1/2z (Multiple ascending dose; [5]) was 2.89 h. For the same molecule, the “intensity of AEs” value ([1]; MAD) was “mild in intensity”, the tolerability ([1]; MAD, dose range 150–450 mg) was “well tolerated” and the “total number of AEs” value ([1]; MAD, in seven subjects) was 12. The “Number of Subjects with AEs (%)” value ([1]; multiple iv doses 150 mg) was 0 (0.0), the “Number of Subjects with Drug Related AEs (% total)” value (“Number of Subjects … (% total)” for short) ([1]; multiple iv doses 150 mg) was 0 (0.0) and the “Number of Subjects with AEs (%)” value ([1]; multiple iv doses 300 mg) was 1 (16.7). The “Number of Subjects … (% total)” value ([1]; multiple iv doses 300 mg) was 1 (16.7), the “Number of Subjects with AEs (%)” value ([1]; multiple iv doses 450 mg) was 5 (83.3) and the “Number of Subjects … (% total)” value ([1]; multiple iv doses 450 mg) was 4 (66.7). The “Abdominal discomfort, Drug-Related” value [1, 6] was 0 [0], the “Abdominal discomfort, Not Related” value [1, 6] was 1 [1] and the “Abdominal discomfort, Total” value [1, 6] was 1 [1]. The “Bilirubin total increased, Drug-Related” value [1, 6] was 1 [1], the “Bilirubin total increased, Not Related” value [1, 6] was 0 [0] and the “Bilirubin total increased, Total” value [1, 6] was 1 [1]. The “Diarrhea, Drug-Related” value [1, 6] was 0 [0], the “Diarrhea, Not Related” value [1, 6] was 1 [1] and the “Diarrhea, Total” value [1, 6] was 1 [1]. The “Dizziness, Drug-Related” value [1, 6] was 2 [2], the “Dizziness, Not Related” value [1, 6] was 0 [0] and the “Dizziness, Total” value [1, 6] was 2 [2]. The “Fever, Drug-Related” value [1, 6] was 1 [1], the “Fever, Not Related” value [1, 6] was 0 [0] and the “Fever, Total” value [1, 6] was 1 [1]. For the same molecule, the “Headache, Drug-Related” value [1, 6] was 2 [2], the “Headache, Not Related” value [1, 6] was 0 [0] and the “Headache, Total” value [1, 6] was 2 [2]. The “Heart rate increased, Drug-Related” value [1, 6] was 0 [0], the “Heart rate increased, Not Related” value [1, 6] was 0 [0] and the “Heart rate increased, Total” value [1, 6] was 0 [0]. The “Sinus tachycardia, Drug-Related” value [1, 6] was 1 [1], the “Sinus tachycardia, Not Related” value [1, 6] was 0 [0] and the “Sinus tachycardia, Total” value [1, 6] was 1 [1]. For the same molecule, the “Stomatitis, Drug-Related” value [1, 6] was 1 [1], the “Stomatitis, Not Related” value [1, 6] was 0 [0] and the “Stomatitis, Total” value [1, 6] was 1 [1]. The “Urticaria, Drug-Related” value [1, 6] was 2 [2], the “Urticaria, Not Related” value [1, 6] was 0 [0] and the “Urticaria, Total” value [1, 6] was 2 [2].
